Results on one molecule are retold here after ChEMBL document CHEMBL1671618, “Functional cloning and characterization of the multidrug efflux pumps NorM from Neisseria gonorrhoeae and YdhE from Escherichia coli” (Antimicrob Agents Chemother, 2008).

The subject of test [1] is Escherichia coli. In words: Antimicrobial activity against AcrAB-deficient Escherichia coli AG100AX harboring pBADomeganorM plasmid containing Neisseria gonorrhoeae multidrug efflux pump NorM after 18 to 24 hrs by two fold dilution method. The format is functional.
In test [2] the test system is Escherichia coli. In words: Antimicrobial activity against AcrAB-deficient Escherichia coli AG100AX harboring pBAD plasmid after 18 to 24 hrs by two fold dilution method. The format is functional. The gist of the method:
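Twofold agar dilution on LB agar containing the antimicrobial, inoculum 10⁴ CFU/spot. Growth was scored after 18–24 h at 37°C, and each MIC determination was repeated at least four times.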

Test [3] relates to Escherichia coli. In words: Antimicrobial activity against AcrAB-deficient Escherichia coli AG100AX harboring pBADomegaydhE plasmid containing Escherichia coli multidrug efflux pump YdhE after 18 to 24 hrs by two fold dilution method. The format is functional.
Test [4] is described as follows: Binding affinity to Neisseria gonorrhoeae FA19 multidrug efflux protein NorM expressed in Escherichia coli AG100AX in presence of 0.02% DDM surfactant by fluorescence polarization assay.
For test [5], the target named is T1, Multidrug resistance protein MdtK (Escherichia coli (strain K12), UniProt P37340).
T1 sequence (P37340 whole entry): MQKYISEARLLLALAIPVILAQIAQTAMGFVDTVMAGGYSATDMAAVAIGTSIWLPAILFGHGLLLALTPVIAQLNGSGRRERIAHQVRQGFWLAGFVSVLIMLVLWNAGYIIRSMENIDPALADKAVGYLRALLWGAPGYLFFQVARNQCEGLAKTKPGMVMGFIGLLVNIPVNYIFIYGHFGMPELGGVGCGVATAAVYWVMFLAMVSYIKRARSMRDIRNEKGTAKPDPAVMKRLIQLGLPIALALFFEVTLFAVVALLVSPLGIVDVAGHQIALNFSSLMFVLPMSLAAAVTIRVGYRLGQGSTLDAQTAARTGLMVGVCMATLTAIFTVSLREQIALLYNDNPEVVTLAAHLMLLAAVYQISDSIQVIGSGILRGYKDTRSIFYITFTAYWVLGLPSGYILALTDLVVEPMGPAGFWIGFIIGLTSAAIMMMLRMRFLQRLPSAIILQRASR
In words: Binding affinity to Escherichia coli K-12 multidrug efflux protein YdhE […] in presence of 0.02% DDM surfactant by fluorescence polarization assay.

Test [6] in a line: Binding affinity to Neisseria gonorrhoeae FA19 multidrug efflux protein NorM […] using Scatchard plot in presence of 0.02% DDM surfactant by fluorescence polarization assay. (In fluorescence polarisation assays a small probe gives low polarisation when free and higher when bound to something large.)
Test [7] deals with T1, Multidrug resistance protein MdtK. In words: Binding affinity to purified detergent-solubilized Escherichia coli K-12 multidrug efflux protein YdhE by equilibrium dialysis method. The method in brief:
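YdhE carried a C-terminal His6 tag and was overproduced in E. coli TOP10 by L-arabinose induction. It was solubilized in 1% DDM, then purified by Ni2+-affinity and G-200 sizing in 20 mM HEPES-NaOH pH 7.5 with 0.02% DDM. Purity was >90% by SDS-PAGE. Rhodamine 6G binding was measured by equilibrium dialysis to give the KD and the binding stoichiometry.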

Test [8] in a line: Binding affinity to Neisseria gonorrhoeae FA19 multidrug efflux protein NorM expressed in Escherichia coli AG100AX at pH 8.5 by fluorescence polarization assay. The method in brief: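 Rhodamine 6G (1 μM) binding to purified DDM-solubilized His6-NorM, measured by steady-state fluorescence polarization across pH 5.8 to 8.5. Excitation 527 nm, emission 550 nm, 25°C, 5-min equilibration per titration point. KD fitted at each pH.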

The target of test [9] is T2, Multidrug efflux pump subunit AcrB (Escherichia coli (strain K12), UniProt P31224).
T2 sequence (P31224 whole entry): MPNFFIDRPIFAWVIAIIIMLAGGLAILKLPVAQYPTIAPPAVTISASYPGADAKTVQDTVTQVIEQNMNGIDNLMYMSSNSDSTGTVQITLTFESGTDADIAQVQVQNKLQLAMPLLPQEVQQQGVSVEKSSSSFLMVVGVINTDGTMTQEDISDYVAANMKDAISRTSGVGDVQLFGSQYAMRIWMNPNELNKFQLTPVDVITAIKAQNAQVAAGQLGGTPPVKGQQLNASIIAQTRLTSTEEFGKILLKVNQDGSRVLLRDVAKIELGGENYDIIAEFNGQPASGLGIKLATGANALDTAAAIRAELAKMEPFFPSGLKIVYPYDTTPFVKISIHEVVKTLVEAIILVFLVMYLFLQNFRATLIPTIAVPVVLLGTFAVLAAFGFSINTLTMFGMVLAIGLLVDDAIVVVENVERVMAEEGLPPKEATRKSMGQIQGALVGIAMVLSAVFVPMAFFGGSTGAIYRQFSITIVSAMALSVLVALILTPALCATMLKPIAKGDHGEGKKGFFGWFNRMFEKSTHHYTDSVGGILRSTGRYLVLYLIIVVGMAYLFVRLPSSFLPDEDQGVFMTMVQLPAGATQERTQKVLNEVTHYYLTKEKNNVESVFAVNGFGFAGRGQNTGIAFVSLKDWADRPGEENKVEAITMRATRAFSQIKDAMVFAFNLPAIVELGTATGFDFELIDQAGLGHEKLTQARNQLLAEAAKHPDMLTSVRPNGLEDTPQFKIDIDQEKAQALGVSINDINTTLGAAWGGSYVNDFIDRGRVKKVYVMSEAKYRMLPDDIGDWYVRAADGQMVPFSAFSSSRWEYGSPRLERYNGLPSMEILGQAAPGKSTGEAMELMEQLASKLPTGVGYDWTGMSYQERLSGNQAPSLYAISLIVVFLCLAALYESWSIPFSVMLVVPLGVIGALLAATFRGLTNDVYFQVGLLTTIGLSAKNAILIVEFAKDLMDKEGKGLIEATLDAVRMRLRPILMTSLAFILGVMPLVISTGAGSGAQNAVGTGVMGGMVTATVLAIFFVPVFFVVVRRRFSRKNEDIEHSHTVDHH
In words: Binding affinity to Escherichia coli K-12 multidrug efflux protein AcrB at pH 8.4 by equilibrium dialysis method. (In equilibrium dialysis free small molecules cross a membrane that holds back macromolecules.)

Test [10] in a line: Binding affinity to Neisseria gonorrhoeae FA19 multidrug efflux protein NorM expressed in Escherichia coli AG100AX in presence of => 100 mM NaCl by fluorescence polarization assay. The gist of the method: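 NaCl at 100 to 400 mM added to rhodamine 6G (1 μM) binding mixtures with purified His6-NorM in 20 mM HEPES-NaOH pH 7.5, 0.02% DDM.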

Consider `CC/N=c1\cc2oc3cc(NCC)c(C)cc3c(-c3ccccc3C(=O)OCC)c-2cc1C.Cl` [RHODAMINE 6G HYDROCHLORIDE], for which the results for the MIC against Escherichia coli [1], against Escherichia coli [2] and against Escherichia coli [3] were 12.5 µg/mL, 3.12 µg/mL and 12.5 µg/mL, respectively. The Kd (commonly the concentration at which binding is half-saturated) in [4] was determined as 3.4 µM; in test [5] it was 3 µM; in [6], 3.6 µM; in test [7], 3 µM; in test [8], 2.6 µM; in test [9], 10.3 µM. Further, the Kd in test [10] is 2.5 µM.
